Data set [1] concerns Mus musculus. Nature of the data set: Toxicity in Swiss mouse assessed as change in motor coordination by measuring number of falls from the rotating rod at 30 mg/kg, ip administered 30 mins prior to testing measured for 2 mins by rotarod test relative to control. The note with it: in vivo. Type of data set: organism-based. In outline:
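The same mice used for marble burying were placed on a rotarod at 4 r.p.m. for 2 min. No fall was scored success, one fall partial, and two falls failure.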
In general terms: Falling from the rotarod earlier than controls is read as motor impairment.

Data set [2] deals with Plasma. In words: Unbound plasma concentration in Sprague-Dawley rat at 10 mg/kg, ip measured after 4 hrs. Type of data set: ADME, organism-based. The note with it: in vivo. In outline: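 Male Sprague-Dawley rats (n = 3) received 10 mg/kg i.p., and total plasma concentration was measured at 4 h. Fraction unbound in plasma was determined in vitro by equilibrium dialysis with rat plasma protein. Unbound concentration was calculated as fraction unbound × total concentration.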

Data set [3] concerns the target GABA-A receptor; alpha-3/beta-3/gamma-2 (Homo sapiens) (UniProt P18507+P28472+P34903). Nature of the data set: Modulation of recombinant GABA alpha3beta3gamma2 receptor (unknown origin) expressed in Xenopus laevis oocytes assessed as change in GABA-induced EC(3 to 6) current at 100 nM by two-electrode voltage clamp assay. The data set is classed as cell-based. Put shortly: (§1)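 Xenopus laevis oocytes expressing α1, α2, α3 or α5 β3γ2 GABAARs were recorded by two-electrode voltage clamp. Modulation of the GABA EC3-6 current (taken as 100%) was tested at 100 nM, 1 μM and 10 μM in the same cells. Values are mean ± SEM, n = 3–4.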
On the technique in general: Two-electrode voltage clamp holds a large cell at a set potential and records current.

Data set [4] can be described thus: Ratio of unbound concentration in Sprague-Dawley rat brain to plasma at 10 mg/kg, ip measured after 4 hrs. The data set is classed as ADME, organism-based. In outline: (§2)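 Rats were given 10 mg/kg i.p. (n = 3), and total plasma and brain concentrations were measured at 4 h. Unbound concentrations were calculated as Fu × total concentration, and Kp,uu = Cu,brain/Cu,plasma.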

Data set [5] deals with Liver. In words: Metabolic stability in human liver microsomes assessed as compound remaining at 4 uM measured after 30 mins in presence of NADPH by LC-MS/MS analysis. Type of data set: ADME, microsome. The note with it: 0.5 h. Put shortly:
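Human, mouse or rat liver microsomes were incubated with compound at 4 μM final for 30 min at 37 °C (n = 1). Percent of parent remaining was quantified by LC-MS/MS.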
(In general: Liver microsomes are a subcellular fraction often used to study metabolism.)

Data set [6] deals with T1, GABA-A receptor; alpha-2/beta-3/gamma-2 (Homo sapiens) (UniProt P18507+P28472+P47869). In words: Modulation of recombinant GABA alpha2beta3gamma2 receptor (unknown origin) expressed in Xenopus laevis oocytes assessed as change in GABA-induced EC(3 to 6) current at 1 uM by two-electrode voltage clamp assay. Type of data set: cell-based. Put shortly:
as §1

For data set [7], the target named is T2, GABA-A receptor; alpha-1/beta-3/gamma-2 (Homo sapiens, UniProt P14867+P18507+P28472).
T2 sequence (P14867 whole entry): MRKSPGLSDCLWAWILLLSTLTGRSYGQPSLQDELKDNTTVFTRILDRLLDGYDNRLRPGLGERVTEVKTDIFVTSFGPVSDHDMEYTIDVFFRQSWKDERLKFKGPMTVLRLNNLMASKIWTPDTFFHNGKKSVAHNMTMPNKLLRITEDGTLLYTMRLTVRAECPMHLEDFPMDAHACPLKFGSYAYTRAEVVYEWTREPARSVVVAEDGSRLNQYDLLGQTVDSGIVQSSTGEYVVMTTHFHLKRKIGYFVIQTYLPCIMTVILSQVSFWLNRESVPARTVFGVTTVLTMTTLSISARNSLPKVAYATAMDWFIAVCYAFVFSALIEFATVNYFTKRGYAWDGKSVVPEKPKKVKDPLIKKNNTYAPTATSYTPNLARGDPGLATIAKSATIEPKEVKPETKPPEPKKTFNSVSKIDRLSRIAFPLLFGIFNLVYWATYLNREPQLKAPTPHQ
T2 sequence (P18507 whole entry): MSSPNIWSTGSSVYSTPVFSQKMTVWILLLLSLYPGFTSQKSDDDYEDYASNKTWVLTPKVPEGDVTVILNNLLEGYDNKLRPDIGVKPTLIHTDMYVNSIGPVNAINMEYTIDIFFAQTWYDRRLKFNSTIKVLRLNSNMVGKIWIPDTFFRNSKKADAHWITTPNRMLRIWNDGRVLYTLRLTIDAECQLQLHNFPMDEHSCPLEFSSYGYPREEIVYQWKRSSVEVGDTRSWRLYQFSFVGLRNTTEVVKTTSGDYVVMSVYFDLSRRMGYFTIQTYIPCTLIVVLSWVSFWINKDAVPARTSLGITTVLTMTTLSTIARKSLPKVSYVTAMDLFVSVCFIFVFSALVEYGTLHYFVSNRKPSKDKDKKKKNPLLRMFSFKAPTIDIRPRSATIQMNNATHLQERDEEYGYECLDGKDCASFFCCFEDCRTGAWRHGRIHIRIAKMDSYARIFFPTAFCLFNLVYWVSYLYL
T2 sequence (P28472 whole entry): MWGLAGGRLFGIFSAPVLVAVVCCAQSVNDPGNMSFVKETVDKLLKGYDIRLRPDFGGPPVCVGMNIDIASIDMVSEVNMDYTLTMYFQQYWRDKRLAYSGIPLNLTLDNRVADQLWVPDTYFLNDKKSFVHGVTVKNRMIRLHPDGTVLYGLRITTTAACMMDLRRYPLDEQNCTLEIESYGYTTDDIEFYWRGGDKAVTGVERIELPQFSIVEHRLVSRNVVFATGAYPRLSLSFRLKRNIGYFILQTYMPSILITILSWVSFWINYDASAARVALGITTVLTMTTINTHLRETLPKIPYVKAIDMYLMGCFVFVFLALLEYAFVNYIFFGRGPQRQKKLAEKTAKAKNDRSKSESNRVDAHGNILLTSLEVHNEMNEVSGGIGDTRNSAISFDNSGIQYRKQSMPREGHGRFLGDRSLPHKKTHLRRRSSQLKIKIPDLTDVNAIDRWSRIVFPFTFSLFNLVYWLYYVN
In words: Binding affinity to human GABAA alpha1beta3gamma2 receptor expressed in HEK293 cells assessed as GABA-induced membrane potential change preincubated for 3 mins followed by addition of GABA measured after 3 mins by FLIPR assay. Type of data set: cell-based. Put shortly:
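Stably transfected HEK293T cells expressing α1β3γ2 (n = 2) or α3β3γ2 (n = 1) GABAARs. Membrane potential was read as fluorescence changes on a FLIPR Tetra, and EC50 was derived.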

The subject of data set [8] is Brain. Nature of the data set: Fraction unbound in rat brain by equilibrium dialysis method. Type of data set: ADME, tissue-based. In outline: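 Fraction unbound was determined in vitro by equilibrium dialysis with rat plasma protein and rat brain.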
Data set [9] relates to Rattus norvegicus. In words: Anxiolytic like activity in water-deprived Sprague-Dawley rat assessed as increase in water drinking time during punished period at 10 mg/kg, po administered 30 mins prior to testing by Vogel conflict test relative to control. The data set is classed as functional. Put shortly: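 Water-deprived male Sprague-Dawley rats (n = 6–8) drank during unpunished and punished periods, with licking suppressed by mild shock in punished periods. Compounds were given 30 min before testing. Analysis was ANOVA with Dunnett's test.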

The nature of data set [10]: Drug uptake in Sprague-Dawley rat brain at 10 mg/kg, ip measured after 4 hrs. The data set is classed as ADME, organism-based. The note with it: read-out: Drug uptake. Put shortly:
as §2

For data set [11], the target named is T1, GABA-A receptor; alpha-2/beta-3/gamma-2 (Homo sapiens). Nature of the data set: Modulation of recombinant GABA alpha2beta3gamma2 receptor (unknown origin) expressed in Xenopus laevis oocytes assessed as change in GABA-induced EC(3 to 6) current at 10 uM by two-electrode voltage clamp assay. Type of data set: cell-based. In outline: as §1

The structures appear in SMILES notation. A value given as a limit tells only on which side of the number the result lay.

Take `C#Cc1ccc2c(c1)C(c1ccccn1)=NCc1c(-c3cnco3)ncn1-2`: the Activity result was “Non-Toxic” in data set [1]; 109% in data set [3]; 201% in [6]; 240% in data set [9]; 258% in data set [11]. The “Cp(f)” value in data set [2] is listed as 552 nM. In addition, the “K(p,uu,brain)” value in data set [4] is listed as 0.66. The Stability in data set [5] came out at 91%. Moreover, the EC50 in [7] was over 20 µM. Besides, in data set [8], the Fu stood at 17.7%. Moreover, in data set [10], the concentration at 4 h was found to be 2050 nM.

As usually defined, the EC50 is the concentration at which the effect is half-maximal.

The values above are taken from ChEMBL document CHEMBL4041524, “Synthesis and Characterization of a Novel γ-Aminobutyric Acid Type A (GABAA) Receptor Ligand That Combines Outstanding Metabolic Stability, Pharmacokinetics, and Anxiolytic Efficacy” (J Med Chem, 2016).
